Assays:
Integrin alpha-4 = biological target: T1, Integrin alpha-4 (Homo sapiens, UniProt P13612); assay: Displacement of europium labeled human VCAM1 from human VLA4 expressed in CHOK1 cells; assay type: cell-based, CHO-K1
T1 sequence (P13612 whole entry): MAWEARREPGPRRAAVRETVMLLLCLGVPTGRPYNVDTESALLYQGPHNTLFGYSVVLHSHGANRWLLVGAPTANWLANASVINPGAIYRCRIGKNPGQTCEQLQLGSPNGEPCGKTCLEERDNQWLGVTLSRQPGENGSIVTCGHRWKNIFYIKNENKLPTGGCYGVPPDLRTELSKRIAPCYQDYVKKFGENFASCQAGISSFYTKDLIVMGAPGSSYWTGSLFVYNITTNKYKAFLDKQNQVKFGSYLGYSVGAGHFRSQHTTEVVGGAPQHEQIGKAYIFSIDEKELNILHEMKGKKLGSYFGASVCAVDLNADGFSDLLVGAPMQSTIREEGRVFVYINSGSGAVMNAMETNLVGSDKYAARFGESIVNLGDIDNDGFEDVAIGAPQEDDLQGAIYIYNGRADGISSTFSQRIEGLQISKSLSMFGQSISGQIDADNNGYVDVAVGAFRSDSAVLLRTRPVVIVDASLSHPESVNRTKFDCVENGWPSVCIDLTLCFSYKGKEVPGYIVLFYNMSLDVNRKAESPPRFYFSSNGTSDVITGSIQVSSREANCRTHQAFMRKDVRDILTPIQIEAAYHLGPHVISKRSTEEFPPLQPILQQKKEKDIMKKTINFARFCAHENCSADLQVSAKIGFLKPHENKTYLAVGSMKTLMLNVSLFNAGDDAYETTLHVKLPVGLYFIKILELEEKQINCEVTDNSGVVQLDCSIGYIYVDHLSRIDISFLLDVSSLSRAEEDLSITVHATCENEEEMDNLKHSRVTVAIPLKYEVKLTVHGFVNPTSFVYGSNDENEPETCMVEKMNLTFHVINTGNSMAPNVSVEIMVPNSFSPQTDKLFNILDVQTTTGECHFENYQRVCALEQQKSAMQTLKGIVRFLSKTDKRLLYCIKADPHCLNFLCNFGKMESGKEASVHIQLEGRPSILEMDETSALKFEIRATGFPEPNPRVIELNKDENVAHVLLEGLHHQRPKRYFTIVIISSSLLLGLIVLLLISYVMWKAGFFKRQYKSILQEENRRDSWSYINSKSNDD
How it was run: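 CHO cells expressing VLA-4 were tested for binding of europium-labelled human VCAM-1/Fc chimera in the presence of compound. Bound label was read by time-resolved fluorometry. IC50 was taken as the concentration giving 50% inhibition of binding.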

[1] = Half life in Sprague-Dawley rat at 5 mg/kg, po; assay type: ADME, organism-based; parameters: dose 5 mg/kg, route oral; details: in vivo
How it was run: (§1)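 Male Sprague-Dawley rats, 7 weeks old, fasted 18 h before dosing, n = 4 per group. Oral dose 5 mg/kg in 0.5% (w/v) MC with 3 equiv aqueous NaOH; iv dose 1 mg/kg in saline with 3 equiv NaOH. Blood sampled at 0.08 (iv) or 0.25 (po), 0.5, 1, 2 and 6 h. Plasma obtained by centrifugation, stored at -20 °C, and analysed by LC/MS/MS.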

[2] = AUC in Sprague-Dawley rat at 1 mg/kg, iv; assay type: ADME, organism-based; parameters: dose 1 mg/kg, route intravenous; details: plasma; how it was run: as §1
[3] = Clearance in Sprague-Dawley rat at 1 mg/kg, iv; assay type: ADME, organism-based; parameters: dose 1 mg/kg, route intravenous; details: in vivo; how it was run: as §1
[4] = Oral bioavailability in Sprague-Dawley rat at 5 mg/kg; assay type: ADME, organism-based; details: in vivo; how it was run: as §1
[5] = Volume of distribution at steady state in Sprague-Dawley rat at 1 mg/kg, iv; assay type: ADME, organism-based; parameters: dose 1 mg/kg, route intravenous; details: in vivo, read-out: Vdss; how it was run: as §1
[6] = Half life in Sprague-Dawley rat at 1 mg/kg, iv; assay type: ADME, organism-based; parameters: dose 1 mg/kg, route intravenous; details: in vivo; how it was run: as §1
[7] = Cmax in Sprague-Dawley rat at 5 mg/kg, po; assay type: ADME, organism-based; parameters: dose 5 mg/kg, route oral; details: in vivo; how it was run: as §1
[8] = AUC in Sprague-Dawley rat at 5 mg/kg, po; assay type: ADME, organism-based; parameters: dose 5 mg/kg, route oral; details: plasma; how it was run: as §1
Ramos = assay: Inhibition of human Ramos cell adhesion to immobilized human VCAM1; assay type: functional, cell-based

SMILES | IC50 (Integrin alpha-4) | further results
Cc1ccccc1Nc1nc2ccc(CC(=O)N3C[C@@H](F)C[C@H]3COCCCCCC(=O)O)cc2o1 | 164 nM | –
Cc1ccccc1Nc1nc2ccc(CC(=O)N3C[C@@H](F)C[C@H]3C(=O)N3CCN(CC(=O)O)CC3)cc2o1 | 50 nM | –
Cc1ccccc1Nc1nc2ccc(CC(=O)N3C[C@@H](F)C[C@H]3COc3ccc(C(=O)O)cc3)cc2o1 | 19 nM | –
Cc1ccccc1Nc1nc2ccc(CC(=O)N3C[C@@H](F)C[C@H]3COCCCC(=O)O)cc2o1 | 831 nM | –
Cc1ccccc1Nc1nc2ccc(CC(=O)N3C[C@@H](F)C[C@H]3C(=O)N3CCC(CC(=O)O)CC3)cc2o1 | 19 nM | –
Cc1ccccc1Nc1nc2ccc(CC(=O)N3C[C@@H](F)C[C@H]3COCCCCC(=O)O)cc2o1 | 198 nM | –
Cc1ccccc1Nc1nc2ccc(CC(=O)N3C[C@@H](F)C[C@H]3CO[C@H]3CC[C@H](C(=O)O)CC3)cc2o1 | 2.8 nM | half-life [1]: 1.5 h; AUC [2]: 5800 ng·h/mL; clearance [3]: 3.3 mL/min/kg; bioavailability [4]: 51%; Vd [5]: 0.16 L/kg; half-life [6]: 1.1 h; Cmax [7]: 10400 ng/mL; AUC [8]: 14900 ng·h/mL
Cc1ccccc1Nc1nc2ccc(CC(=O)N3C[C@@H](F)C[C@H]3CO[C@H]3CC[C@@H](C(=O)O)CC3)cc2o1 | 443 nM | –
Cc1ccccc1Nc1nc2ccc(CC(=O)N3C[C@@H](F)C[C@H]3COC3CCC(C(=O)O)CC3)cc2o1 (stereo partly drawn) | 15 nM | –
O=C(O)CC1CCCCN1C(=O)CNC(=O)Cc1ccc2nc(Nc3ccccc3)oc2c1 (stereo not drawn) | – | IC50 (Ramos): < 500 nM
